Columns and labels:
[1] = Stability of the compound in pH 7.4 PIPES buffer assessed as compound hydrolysis at 5 to 10 mg by 31p-NMR analysis; assay type: physicochemical
[2] = tested on: Mycobacterium tuberculosis; test: Inhibition of Mycobacterium tuberculosis BlaC expressed in Escherichia coli at 100 uM using nitrocefin as substrate measured at 2 mins interval for 10 mins relative to control
How it was run: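 Purified BlaC was screened against each compound at a single concentration of 100 µM, and percent inhibition was read. Each % inhibition value comes from n ≥ 4 determinations and is reported with its standard deviation.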

[3] = tested on: Mycobacterium tuberculosis; test: Time-dependent inhibition of Mycobacterium tuberculosis BlaC expressed in Escherichia coli assessed as inactivation rate constant using nitrocefin as substrate

| SMILES | Stability [1] | inhibition [2] | K [3] |
| --- | --- | --- | --- |
| N#Cc1ccc(C(=O)OP(=O)(O)OC(=O)c2ccc(C#N)cc2)cc1 | Unstable |  |  |
| O=C(OP(=O)(O)OC(=O)c1ccc([N+](=O)[O-])cc1)c1ccc([N+](=O)[O-])cc1 | Unstable |  |  |
| O=C(OP(=O)(O)OC(=O)c1ccc(-c2ccccc2)cc1)c1ccc(-c2ccccc2)cc1 | Stable | 0% |  |
| O=C(OP(=O)(O)OC(=O)c1ccc(F)cc1)c1ccc(F)cc1 | Stable | 84.3% | 0.45 min⁻¹ |
| Cc1ccc(C(=O)OP(=O)(O)OC(=O)c2ccc(C)cc2)cc1 | Stable | 41.2% |  |
| O=C(OP(=O)(O)OC(=O)c1ccc(Cl)cc1)c1ccc(Cl)cc1 | Stable | 24.8% |  |
| O=C(OP(=O)(O)OC(=O)c1ccc(Cl)c(Cl)c1)c1ccc(Cl)c(Cl)c1 | Stable | 20.2% |  |
| O=C(OP(=O)(O)OC(=O)c1ccccc1)c1ccccc1 | Stable | 52.3% | 0.324 min⁻¹ |
| COc1ccc(C(=O)OP(=O)(O)OC(=O)c2ccc(OC)cc2)cc1 | Stable | 65.5% | 0.212 min⁻¹ |
| O=C(OP(=O)(O)OC(=O)c1ccc(C(F)(F)F)cc1)c1ccc(C(F)(F)F)cc1 | Stable | 42.5% |  |

Source: ChEMBL document CHEMBL4387777, “Bis(benzoyl) phosphate inactivators of beta-lactamase C from Mtb” (Bioorg Med Chem Lett, 2019)
